ChEMBL document CHEMBL4699639, “Discovery of Novel 2-Aniline-1,4-naphthoquinones as Potential New Drug Treatment for Leber's Hereditary Optic Neuropathy (LHON)” (J Med Chem, 2020)
Activity calls are given as the source filed them. No cut-off for these calls is given here.

Key:
HepG2 [1] = assay: Suppression of rotenone-induced ATP depletion in human HepG2 cells assessed as rescue of ATP level at 5 uM incubated for 2 hrs in presence of complex III inhibitor antimycin by Celltiter-Glo assay; assay type: functional, cell-based
In short: (§1)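 HepG2 cells seeded 10×10^3 per well in 1 g/L glucose, 2% FBS medium the day before. Switched to glucose- and FBS-free medium containing 10 µM rotenone, with compound added at the same time, 2 h at 37 °C. ATP read by CellTiter-Glo luminescence, normalized to DMSO cells without rotenone. Mean ± SEM of ≥3 independent runs. Complex III inhibitors, where used, at 50 nM.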

[2] = Cytotoxicity against C57BL/6J mouse RGC cells assessed as reduction in number of cells at 50 uM incubated for 24 hrs by Hoechst 33342 staining based counting method; assay type: cell-based
In short: (§2)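 Retinal explants from 6–8 month old female wild-type C57BL/6J mice, enucleated eyes placed in ice-cold HBSS. Explants incubated 24 h ex vivo in pre-warmed Neurobasal A with compounds in 0.1% DMSO, alone for toxicity or with 100 µM rotenone for activity. Hoechst 33342-stained nuclei (and anti-RBPMS-positive RGCs) counted in the central retina ganglion cell layer. Mean ± SEM, 1-way ANOVA with Tukey.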

HepG2 [3] = assay: Suppression of rotenone-induced ATP depletion in human HepG2 cells assessed as increase in rescue of ATP level at 0.1 to 1 uM incubated for 2 hrs by Celltiter-Glo assay; assay type: functional, cell-based; details: dose microM 0.1-1, time 2.0 hrs; in short: as §1
SH-SY5Y [4] = assay: Cytotoxicity against human SH-SY5Y cells assessed as reduction in cell viability incubated for 24 hrs by Celltiter-blue assay; assay type: cell-based
HepG2 [5] = assay: Suppression of rotenone-induced ATP depletion in human HepG2 cells assessed as rescue of ATP level at 5 uM incubated for 2 hrs in presence of NQO1 inhibitor dicoumarol by Celltiter-Glo assay; assay type: functional, cell-based
HepG2 [6] = assay: Suppression of rotenone-induced ATP depletion in human HepG2 cells assessed as increase in rescue of ATP level at 1 uM incubated for 2 hrs by Celltiter-Glo assay; assay type: functional, cell-based; in short: as §1
HepG2 [7] = assay: Cytotoxicity against human HepG2 cells assessed as cell reduction in cell viability at 25 uM incubated for 24 hrs by Celltiter-blue assay; assay type: cell-based; details: hepg2, 24 h
In short: (§3)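 HepG2 or SH-SY5Y seeded 10×10^3 per well the day before in 1 g/L glucose medium with 2% FBS. Medium replaced with fresh 2% FBS, 1 g/L glucose medium containing compound (25 µM) for 24 h at 37 °C. CellTiter-Blue added for 4 h, fluorescence read at 560/590 nm. Viability given as % of vehicle/untreated cells. Mean ± SEM of ≥3 independent runs.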

SH-SY5Y [8] = assay: Cytotoxicity against human SH-SY5Y cells assessed as reduction in cell viability at 25 uM incubated for 24 hrs by Celltiter-blue assay; assay type: cell-based; in short: as §3
SH-SY5Y [9] = assay: Cytotoxicity against human SH-SY5Y cells assessed as reduction in cell viability by WST-1 assay; assay type: cell-based
[10] = target: NAD(P)H dehydrogenase [quinone] 1 (Homo sapiens) (UniProt P15559); assay: Substrate activity at NQO1 in human HepG2 cells assessed as reduction in cell viability by WST-1 assay; assay type: cell-based
HepG2 [11] = assay: Cytotoxicity against human HepG2 cells assessed as reduction in cell viability incubated for 24 hrs by Celltiter-blue assay; assay type: cell-based; details: HepG2, 24 h
HepG2 [12] = assay: Suppression of rotenone-induced ATP depletion in human HepG2 cells assessed as rescue of ATP level at 5 uM incubated for 2 hrs in presence of NQO1 irreversible inhibitor ES936 by Celltiter-Glo assay; assay type: functional, cell-based
[13] = Suppression of rotenone-induced ATP depletion in human HepG2 cells assessed as rescue of ATP level incubated for 2 hrs by Celltiter-Glo assay relative to control; assay type: functional; set-up: concentration or dose not given beside the values; in short: as §1
[14] = target: NAD(P)H dehydrogenase [quinone] 1 (Homo sapiens) (UniProt P15559); assay: Substrate activity at NQO1 in human HepG2 cells assessed as reduction in cell viability in presence of NQO1 inhibitor dicoumarol by WST-1 assay; assay type: cell-based
[15] = target: NAD(P)H dehydrogenase [quinone] 1 (Homo sapiens) (UniProt P15559); assay: Substrate activity at recombinant NQO1 (unknown origin) assessed as reduction in NADH level at 20 uM measured for 6 mins by microplate reader analysis
[16] = Cytotoxicity against […] assessed as reduction in cell viability by WST-1 assay; assay type: cell-based; details: r28
[17] = Cytotoxicity against C57BL/6J mouse RGC cells assessed as reduction in number of cells at 100 uM incubated for 24 hrs by Hoechst 33342 staining based counting method; assay type: cell-based; in short: as §2
[18] = Suppression of rotenone-induced ATP depletion in human HepG2 cells incubated for 2 hrs by Celltiter-Glo assay; assay type: functional, cell-based; details: HepG2, 2 h; in short: as §1
[19] = Cytotoxicity against human HepG2 cells assessed as cell viability at 25 uM incubated for 24 hrs by Celltiter-blue assay relative to control; assay type: cell-based; details: read-out: Activity; in short: as §3
RGC = assay: Cytoprotection against rotenone-induced C57BL/6J mouse retinal ganglion cells loss assessed as increase in cell survival at 3 uM incubated for 24 hrs by Hoechst 33342 staining based counting method; assay type: functional, tissue-based; details: in the assay text read “anti-RBPMS antibody staining” for “Hoechst 33342 staining”; in short: as §2
HepG2 [20] = assay: Suppression of rotenone-induced ATP depletion in human HepG2 cells assessed as rescue of ATP level at 5 uM incubated for 2 hrs in presence of complex III inhibitor myxothiazol by Celltiter-Glo assay; assay type: functional, cell-based; in short: as §1

NAD(P)H dehydrogenase [quinone] 1 (Homo sapiens), sequence (P15559 whole entry): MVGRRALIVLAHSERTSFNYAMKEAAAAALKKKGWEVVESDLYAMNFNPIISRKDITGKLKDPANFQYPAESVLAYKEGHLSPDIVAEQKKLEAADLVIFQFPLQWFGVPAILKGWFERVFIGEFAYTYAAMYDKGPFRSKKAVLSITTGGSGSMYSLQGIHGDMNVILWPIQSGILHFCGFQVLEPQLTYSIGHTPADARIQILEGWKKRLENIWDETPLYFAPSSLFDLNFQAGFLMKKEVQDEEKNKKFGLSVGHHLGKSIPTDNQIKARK

With `CSC1=C(Nc2ccc(F)c(C(F)(F)F)c2)C(=O)c2ccccc2C1=O` as the compound, how does the Activity (HepG2 [1]) read?
Its Activity is “inactive”.

And the Activity [2]?
The Activity was “Non-Toxic”.

What about the Activity (HepG2 [3]) of the same compound?
The Activity was “Active”.

And the IC50 (SH-SY5Y [4])?
The IC50 was greater than 100 µM.

What about the Activity (HepG2 [5]) of the same compound?
The Activity was “inactive”.

And the Activity (HepG2 [6])?
Its Activity is “Active”.

What about the Activity (HepG2 [7]) of the same compound?
Its Activity is “Toxic”.

And the Activity (SH-SY5Y [8])?
The Activity was “Toxic”.

What about the Activity (SH-SY5Y [9]) of the same compound?
Its Activity is “Non-Toxic”.

What about the Activity [10] of the same compound?
The Activity was “Active”.

And the IC50 (HepG2 [11])?
Its IC50 is 30.5 µM.

What about the Activity (HepG2 [12]) of the same compound?
Its Activity is “inactive”.

And the Activity [13]?
Its Activity is 55.7%.

And the Activity [14]?
The Activity was “inactive”.

What about the Activity [15] of the same compound?
The Activity was “Active”.

And the Activity [16]?
The Activity was “Non-Toxic”.

What about the Activity [17] of the same compound?
Its Activity is “Toxic”.

And the EC50 [18]?
The EC50 was 0.36 µM.

What about the viability at 24 h, 25 µM [19] of the same compound?
The viability at 24 h, 25 µM was 76.9%.

And the Activity (RGC)?
The Activity was “Active”.

What about the Activity (HepG2 [20]) of the same compound?
Its Activity is “inactive”.
